Test results reported in publication PMC11890989 (Zoological Research, 2025).
“Also recorded” adds a separate entry of the source. Each block holds one substance with its values, some of them ahead of it.

Key:
[1] = test system: AjTRHR; test: Intracellular Ca2+ mobilization; assay type: cell-based, Apostichopus japonicus; conditions: negative control, reverse sequence of AjTRH7; Supplementary Figure S3B
How it was run: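 HEK293T cells were grown in DMEM with 10% FBS at 37°C and 5% CO2. At ~70% confluence they were transfected by lipofection with receptor-pcDNA3.1(+). Cells were loaded with 3 μmol/L Fura-2/AM for 30 min, then stimulated with peptide. Test peptides spanned 10−9–10−5 mol/L, with reversed-sequence peptide or empty-vector cells as negative controls. Fluorescence was read on a plate reader. Experiments were repeated independently at least three times.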

[2] = test system: HEK293T cells transfected with empty pcDNA 3.1(+) vector; test: ERK1/2 phosphorylation, empty pcDNA 3.1; assay type: cell-based, human; conditions: AjTRH7 10^−5 mol/L, negative control, Figure 4E
How it was run: (§1)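 HEK293T cells (DMEM, 10% FBS, 37°C, 5% CO2) were transfected at ~70% confluence with AjTRHR-pcDNA3.1(+) or empty vector using Lipofectamine 2000. Receptor cells received 10^−6 mol/L peptide for 0, 5, 15, 30, 45 or 60 min at 37°C. Lysate protein was BCA-normalised, run on 10% SDS-PAGE, blotted to PVDF and probed for pERK1/2 (1:2 000) and total ERK1/2 (1:1 000). Bands were ECL-detected and densitometry expressed as pERK/tERK; six repetitions, mean+SEM.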

[3] = test system: AjTRHR; test: cAMP content; assay type: cell-based, Apostichopus japonicus; conditions: 10^−9–10^−5 mol/L, 30 min; HEK293T, AjTRHR-pcDNA3.1(+); Figure 4C (AjTRH7), Figure 6A (AjTRH1)
How it was run: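 HEK293T cells transfected with AjTRHR-pcDNA3.1(+) or empty pcDNA3.1(+) were exposed to gradient-diluted peptide (10^−9–10^−5 mol/L) for 30 min. Cells were then washed twice in PBS and lysed, and intracellular cAMP was quantified with a commercial cAMP assay kit.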

[4] = test system: AjCCKP1; test: In vivo relative AjCCKP1 expression in intestine, RT-qPCR; design: species or system Apostichopus japonicus; conditions: AjTRH7 0.05 mg/mL (LTG) injection; F(2,10)=8.091, P<0.05; Figure 7B
[5] = test system: Apostichopus japonicus; test: In vivo feed intake rate; conditions: AjTRH1/AjTRH7 injection, A. japonicus
How it was run: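 Sub-adult sea cucumbers (~30 g) were held in UV-sterilised filtered seawater at 18–20°C, 32 ppt and 12:12 h light/dark. They were fed ad libitum each morning with commercial feed mixed 1:3 with sea mud. Six groups were set up, each in five tanks of six animals. Test peptide in sterile seawater (0.5 or 0.05 mg/mL) or seawater alone was injected at 0.1% (v/w) via the mouth into the coelom at noon every two days, for over 25 days. Uneaten food was collected daily, dried and weighed. FI was calculated per a prior method, and tank was a random factor in linear mixed models with Tukey tests.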

[6] = test system: AjTRHR; test: ERK1/2 phosphorylation; assay type: cell-based, Apostichopus japonicus; conditions: AjTRH7 10^−6 mol/L
How it was run: as §1

[7] = test system: AjTRHR; test: Ligand binding assays / receptor activation summary; assay type: cell-based, Apostichopus japonicus; conditions: for agonism at AjTRHR: bioinformatics and ligand-binding assays, cAMP/PKA-ERK/MAPK cascade and possibly Ca^2+-dependent pathway
[8] = test system: AjCCKP1; test: In vivo relative AjCCKP1 expression in circumoral nerve ring; design: species or system Apostichopus japonicus; conditions: AjTRH7 0.5 mg/mL (HTG) injection; F(2,10)=6.852, P<0.05; Figure 7A
[9] = test system: Apostichopus japonicus; test: In vivo weight gain rate; conditions: 0.05 mg/mL (LTG) vs 0.5 mg/mL (HTG) AjTRH7
How it was run: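 Sub-adult sea cucumbers (30±5.8 g) were kept in filtered UV-sterilised seawater (18–20°C, 32 ppt, 12:12 h light/dark), six per tank and five tanks per group (30 per group), fed ad libitum each morning (commercial feed:sea mud 1:3). Peptide in sterile seawater at 0.5 or 0.05 mg/mL, or seawater alone, was injected orally into the coelom at 0.1% (v/w) every two days at noon for over 25 days. Body weight was taken at start and end to derive WGR. Analysis used linear mixed models with tank as random factor and Tukey tests.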

[10] = test system: AjTRHR; test: SRE-Luc reporter assay; assay type: cell-based, Apostichopus japonicus; conditions: 10^-9-10^-5 mol/L; HEK293T expressing AjTRHR; Supplementary Figure S6
[11] = test system: rats; conditions: obese rats, prolonged TRH administration; ref Al-Arabi & Andrews, 2006; cited from earlier work
[12] = test system: rodents, such as rats and squirrels; conditions: ref Al-Arabi & Andrews, 2006, Frare et al., 2021, Puga et al., 2016, Schuhler et al., 2007, Schwartz et al., 2013, Steward et al., 2003; cited from earlier work

Substance: EWFKWPSGPLQ
Ca2+ response to reverse peptide sequence [1]: no observable responses

agonism at AjTRHR [7]: acts as an agonist for AjTRHR
Substance: pQLPGSPWKFWE [AjTRH7]
p-ERK1/2 response in empty vector cells [2]: no significant responses
cAMP accumulation [3]: cAMP accumulation
AjCCKP1 expression in intestine [4]: significantly up-regulated
food intake (summary) [5]: inhibited food intake
p-ERK1/2 activity at 15 min ([6]; 15 min, 37°C, mean±SEM (n=6), F(5,10)=5.563, P<0.05, Figure 4E): markedly increased
p-ERK1/2 activity at 30 min ([6]; 30 min, 37°C, mean±SEM (n=6), F(5,10)=5.563, P<0.05, Figure 4E): markedly increased
p-ERK1/2 after the peak ([6]; after 15 min peak, up to 60 min): subsequently returning to baseline levels
AjCCKP1 expression in CNR [8]: significantly up-regulated
inhibitory effect, LTG compared with HTG (WGR context) [9]: stronger inhibitory effect in the LTG group than in the HTG group

binding to AjTRHR ([7]; inferred from receptor assays in HEK293T cells expressing AjTRHR): binds to AjTRHR
Substance: pQYFA [AjTRH1]
cAMP accumulation [3]: cAMP accumulation
food intake (summary) [5]: inhibited food intake
agonism at AjTRHR [7]: activates AjTRHR by increasing cAMP levels
Ca2+ mobilization (SRE-driven luciferase activity) [10]: no Ca^2+ mobilization was observed; also recorded: does not induce significant Ca^2+ influx

Substance: thyrotropin-releasing hormone [TRH]
body weight [11]: reduced body weight
food intake [11]: suppress food intake
resting metabolic rate [11]: elevate resting metabolic rates
feeding motivation and feeding behavior [12]: suppress feeding motivation and inhibit feeding behavior
